Data set [1] has as its system MGC-803. The data set is described as follows: Induction of apoptosis in human MGC803 cells assessed as increase in PARP expression after 48 hrs by Western blotting analysis. The format is functional, cell-based. As to conditions: dose 2-8 µM. An outline of the steps: (§1)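 MGC803 cells treated for 48 h, then lysed (0.1% SDS, 150 mM NaCl, 25 mM Tris-HCl, 1% deoxycholate, 1% NP-40, 1% PMSF). Protein quantified by BCA and resolved on 8–10% SDS-PAGE onto PVDF. Blocked in 5% milk, primary antibodies overnight at 4 °C, HRP secondary, ECL. GAPDH, total α-tubulin and H3 as references. Mean ± SD of three experiments.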
Background: A western blot detects proteins with antibodies after separation by electrophoresis.

Data set [2] is described as follows: Acute toxicity in C57BL/6 mouse assessed as spleen tissue damage at 2 g/kg, po administered via gavage measured up to 14 days by HE staining based assay. The format is organism-based. The conditions noted are these: in vivo, 2000 mg/kg, 336 h, time <=14 day. An outline of the steps:
(§2)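 Mice aged 8-10 weeks, 20 females and 20 males, split into two groups: vehicle control (0.5% CMC-Na) or a single oral gavage dose of 2000 mg/kg. Animals were fed and observed normally for 14 days, recording body weight, mortality and behaviour. Heart, liver, spleen, lung and kidney sections were then fixed, embedded and H&E stained.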

A short description of data set [3]: Acute toxicity in C57BL/6 mouse assessed as heart tissue damage at 2 g/kg, po administered via gavage measured up to 14 days by HE staining based assay. The conditions noted are these: in vivo, 2000 mg/kg, 336 h, time <=14 day. The format is organism-based. An outline of the steps: as §2
For data set [4], the system named is MGC-803. The data set is described as follows: Induction of apoptosis in human MGC803 cells assessed as late apoptotic cells at 4 uM measured after 48 hrs by Annexin-V FITC/PI staining based flow cytometry (reference value: 2.74%). The format is functional. In general terms: Flow cytometry measures light scatter and fluorescence of single cells or particles in a stream.

Another data set deals with Histone deacetylase 1 (Homo sapiens, UniProt Q13547). The data set can be described thus: Inhibition of recombinant human HDAC1 using Z-(Ac)-Lys-AMC as substrate incubated for 40 mins by fluorescence based assay.
The target of data set [5] is T1, Protein deacetylase HDAC6 (Homo sapiens) (UniProt Q9UBN7).
T1 sequence (whole entry): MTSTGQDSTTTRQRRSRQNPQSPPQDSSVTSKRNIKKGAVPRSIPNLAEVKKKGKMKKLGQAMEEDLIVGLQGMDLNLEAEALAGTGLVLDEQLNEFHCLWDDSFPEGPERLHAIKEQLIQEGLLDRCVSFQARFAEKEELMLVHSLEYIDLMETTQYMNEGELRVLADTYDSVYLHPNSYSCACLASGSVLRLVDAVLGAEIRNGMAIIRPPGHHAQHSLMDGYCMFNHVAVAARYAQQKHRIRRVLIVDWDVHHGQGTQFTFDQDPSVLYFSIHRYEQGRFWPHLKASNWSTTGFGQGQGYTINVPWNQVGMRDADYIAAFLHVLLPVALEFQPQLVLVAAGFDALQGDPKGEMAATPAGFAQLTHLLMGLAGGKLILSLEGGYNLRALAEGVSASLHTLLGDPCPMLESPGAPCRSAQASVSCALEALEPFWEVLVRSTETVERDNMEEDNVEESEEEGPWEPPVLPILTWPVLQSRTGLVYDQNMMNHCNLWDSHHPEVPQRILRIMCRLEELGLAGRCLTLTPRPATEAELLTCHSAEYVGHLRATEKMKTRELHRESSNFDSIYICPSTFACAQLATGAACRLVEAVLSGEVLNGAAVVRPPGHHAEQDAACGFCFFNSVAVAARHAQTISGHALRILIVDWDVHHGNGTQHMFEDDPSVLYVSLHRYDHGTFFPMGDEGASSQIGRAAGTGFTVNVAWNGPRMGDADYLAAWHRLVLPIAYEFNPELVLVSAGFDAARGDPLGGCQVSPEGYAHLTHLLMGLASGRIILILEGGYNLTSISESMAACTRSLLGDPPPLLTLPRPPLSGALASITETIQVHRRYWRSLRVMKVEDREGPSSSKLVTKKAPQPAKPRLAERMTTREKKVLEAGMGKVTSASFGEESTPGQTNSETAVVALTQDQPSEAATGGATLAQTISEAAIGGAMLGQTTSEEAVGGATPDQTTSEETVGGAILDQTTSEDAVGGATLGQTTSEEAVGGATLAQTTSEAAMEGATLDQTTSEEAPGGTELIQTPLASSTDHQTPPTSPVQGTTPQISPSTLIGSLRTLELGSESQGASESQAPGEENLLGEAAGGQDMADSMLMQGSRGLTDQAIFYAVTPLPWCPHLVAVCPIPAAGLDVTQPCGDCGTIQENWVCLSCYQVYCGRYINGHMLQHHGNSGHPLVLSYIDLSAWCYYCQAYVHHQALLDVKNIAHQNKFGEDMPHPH
The data set can be described thus: Binding affinity to HDAC6 in human MGC803 cells assessed as increase in thermal stability at 4 uM after 6 hrs by CETSA. In kind it is cell-based. As to conditions: MGC-803. An outline of the steps: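 MGC803 grown 24 h in 6-well plates, then exposed to DMSO or 4 µM compound for 6 h. Cells resuspended in ice-cold PBS and split into 6 tubes. Lysed by repeated freeze-thaw, heated 3 min across a 44 to 54 °C gradient. Soluble HDAC6 in the supernatant read by Western blot.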

The target of data set [6] is T2, Protein deacetylase HDAC6 (Homo sapiens, UniProt Q9UBN7).
T2 sequence (Q9UBN7 whole entry): T1 sequence (whole entry)
The data set can be described thus: Inhibition of recombinant full length human HDAC6 expressed in baculovirus infected Sf9 cells using Z-(Ac)-Lys-AMC as substrate incubated for 40 mins by fluorescence based assay.

The subject of data set [7] is MGC-803. The data set can be described thus: Induction of apoptosis in human MGC803 cells assessed as increase in caspase-9 expression after 48 hrs by Western blotting analysis. In kind it is functional, cell-based. As to conditions: dose 2-8 µM. An outline of the steps:
as §1

The subject of data set [8] is MGC-803. The data set can be described thus: Induction of apoptosis in human MGC803 cells assessed as necrotic cells at 8 uM measured after 48 hrs by Annexin-V FITC/PI staining based flow cytometry (reference value: 4.74%). In kind it is functional.
Data set [9] in a line: Acute toxicity in C57BL/6 mouse assessed as kidney tissue damage at 2 g/kg, po administered via gavage measured up to 14 days by HE staining based assay. The format is organism-based. As to conditions: in vivo, 2000 mg/kg, 336 h, time <=14 day. An outline of the steps:
as §2

The subject of data set [10] is MGC-803. The data set can be described thus: Antiproliferative activity against human MGC803 cells incubated for 72 hrs by MTT assay. The format is functional, cell-based. As to conditions: MGC-803, 72 h.
Data set [11] has as its system MGC-803. The data set can be described thus: Inhibition of cell invasion in human MGC803 cells after 72 hrs by transwell assay. The format is functional, cell-based. The conditions noted are these: dose 2-8 µM. An outline of the steps: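 Matrigel-coated transwell: cells in upper chamber with 1% FBS medium, 20% FBS medium below, compound added, 72 h. Cells fixed in 4% paraformaldehyde, DAPI-stained, then imaged and analyzed by high-content analysis. Mean ± SD of three experiments versus DMSO.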

For data set [12], the target named is T2, Protein deacetylase HDAC6. The data set can be described thus: Binding affinity to recombinant human HDAC6 by BLI assay.
Data set [13] is described as follows: Acute toxicity in C57BL/6 mouse assessed as lung tissue damage at 2 g/kg, po administered via gavage measured up to 14 days by HE staining based assay. In kind it is organism-based. The conditions noted are these: in vivo, 2000 mg/kg, 336 h, time <=14 day. An outline of the steps:
as §2

In data set [14] the target is T1, Protein deacetylase HDAC6 (Homo sapiens). The data set is described as follows: Inhibition of HDAC6 in human MGC803 cells assessed as accumulation of acetylated alpha-tubulin level after 48 hrs by Western blotting analysis. The format is cell-based. As to conditions: MGC-803, dose 2-8 µM. An outline of the steps: as §1
A further data set deals with Histone deacetylase 3 (Homo sapiens, UniProt O15379). The data set can be described thus: Inhibition of HDAC3 (unknown origin).
Data set [15] deals with MGC-803. The data set is described as follows: Induction of apoptosis in human MGC803 cells assessed as late apoptotic cells at 8 uM measured after 48 hrs by Annexin-V FITC/PI staining based flow cytometry (reference value: 2.74%). In kind it is functional.

Structures are written as SMILES. Activity calls are given as the source filed them. The rule behind the calls is not given here.

Experimental findings from ChEMBL document CHEMBL4811252, “Identification of novel 1,3-diaryl-1,2,4-triazole-capped histone deacetylase 6 inhibitors with potential anti-gastric cancer activity” (Eur J Med Chem, 2021) are described below.

In general, IC50 refers to the concentration at which inhibition is half-maximal. What is called Kd is the constant that tells how readily two partners part at equilibrium.

Sequence of Histone deacetylase 3 (O15379 whole entry): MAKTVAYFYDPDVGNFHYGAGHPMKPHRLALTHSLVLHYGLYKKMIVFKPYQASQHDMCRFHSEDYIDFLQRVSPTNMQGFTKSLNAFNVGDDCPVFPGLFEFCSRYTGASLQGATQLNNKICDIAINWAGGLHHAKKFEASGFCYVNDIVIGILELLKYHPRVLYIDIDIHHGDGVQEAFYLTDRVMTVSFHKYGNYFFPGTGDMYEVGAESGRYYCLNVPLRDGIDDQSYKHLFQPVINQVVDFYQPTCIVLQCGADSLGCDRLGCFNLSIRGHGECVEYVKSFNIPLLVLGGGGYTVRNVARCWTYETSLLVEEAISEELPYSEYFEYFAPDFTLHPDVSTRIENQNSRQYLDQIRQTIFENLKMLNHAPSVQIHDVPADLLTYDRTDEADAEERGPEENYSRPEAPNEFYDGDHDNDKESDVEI
Sequence of Histone deacetylase 1 (Q13547 whole entry): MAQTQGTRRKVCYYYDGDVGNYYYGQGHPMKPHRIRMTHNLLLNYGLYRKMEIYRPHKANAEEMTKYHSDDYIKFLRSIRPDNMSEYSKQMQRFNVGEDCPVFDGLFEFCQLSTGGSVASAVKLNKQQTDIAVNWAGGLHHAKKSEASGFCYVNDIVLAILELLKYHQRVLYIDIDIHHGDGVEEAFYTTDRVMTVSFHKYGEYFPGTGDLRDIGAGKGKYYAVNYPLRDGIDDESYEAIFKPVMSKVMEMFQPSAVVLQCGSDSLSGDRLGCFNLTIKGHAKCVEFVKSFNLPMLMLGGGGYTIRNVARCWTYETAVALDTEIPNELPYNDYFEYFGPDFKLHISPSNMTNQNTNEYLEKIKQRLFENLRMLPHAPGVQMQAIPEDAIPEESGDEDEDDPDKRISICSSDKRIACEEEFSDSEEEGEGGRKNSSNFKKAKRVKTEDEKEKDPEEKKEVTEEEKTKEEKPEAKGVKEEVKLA

`Cc1ccc(-c2nc(CNc3ccc(C(=O)NO)cc3)n(-c3ccccc3)n2)s1`: the Activity entry was “Dose-Dependent Effect” with MGC-803 [1]; “Non-Toxic” in [2]; “Non-Toxic” in [3]; 15.5% in the data set on MGC-803 [4]; “Dose-Dependent Effect” in the data set with MGC-803 [7]; 1.96% with MGC-803 [8]. The Activity entry in data set [9] is reported as “Non-Toxic”; in [13], “Non-Toxic”; with MGC-803 [15] it was 45.65%. Moreover, the IC50 was 3940 nM on Histone deacetylase 1, 30.6 nM in data set [6], 8450 nM in the data set on MGC-803 [10] and 235 nM at Histone deacetylase 3. The outcome in data set [5] was Active. Moreover, the inhibition entry (in the data set with MGC-803 [11]; in [14]) was “Dose-Dependent Effect” throughout. For the same compound, the Kd in [12] is 7.1 nM.
